This note sets out measurements from ChEMBL document CHEMBL1148715, “Liver-targeted prodrugs of 2'-C-methyladenosine for therapy of hepatitis C virus infection” (J Med Chem, 2007).

Converted amounts (≈) assume the structure as drawn.

One data set deals with Hepatocyte. The data set can be described thus: Activation of prodrug to corresponding nucleoside triphosphate in Sprague-Dawley rat hepatocytes at 25 uM after 2 hrs. The format is cell-based. The essentials: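 Freshly isolated hepatocytes from fed Sprague–Dawley rats (250–300 g), >85% trypan blue viable, 20 mg/mL wet weight. Incubated 2 h at 37 °C in Krebs–bicarbonate buffer with 20 mM glucose and 1 mg/mL BSA; compound added from DMSO stock. Extract reconstituted in water; 2'-C-methyl-ATP measured by LC-MS/MS against an authentic triphosphate standard.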

The test system of a further data set is Liver. Description: Drug level in Sprague-Dawley rat liver at 50 mg/kg, po after 3 hrs. Details: dose 50 mg/kg, route oral. Conditions: in vivo. The format is ADME, organism-based. The essentials:
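Sprague–Dawley rats dosed by oral gavage in PEG-400. Liver (~1 g) taken at 3 h, snap-frozen, then homogenized in 3 volumes ice-cold 70% methanol with 20 mM EDTA/EGTA. Clarified supernatant dried and reconstituted. NTP measured by ion-pair LC-MS/MS ([…]/78.8) against a 0.01–30 μM 2'-C-methyl-ATP calibration curve; reported as nmol/g liver.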

A short description of data set [1]: Solubility in citrate buffer at pH 5.1. The class given is physicochemical.
The nature of data set [2]: Oral bioavailability in Sprague-Dawley rat. The format is ADME, organism-based. Conditions: in vivo. Summed up: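 Rats given the prodrug iv (10 mg/kg) and orally (50 mg/kg, PEG-400; fasted, food returned a few hours after dosing). Liver NTP followed over time by LC-MS/MS. Bioavailability taken as the ratio of liver NTP AUC, oral versus iv.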
Data set [3] can be described thus: Aqueous solubility of the compound. The format is physicochemical.
Data set [4] can be described thus: Chemical stability at pH 7.0. Conditions: buffer. The format is physicochemical. The essentials:
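Half-life measured in pH 7 buffer at 25 °C.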

Take `C[C@@]1(O)[C@H](O)[C@@H](COP2(=O)OCCC(c3cccc(Br)c3)O2)O[C@H]1n1cnc2c(N)ncnc21` (some centres not stated): the Activity with Hepatocyte stood at 99 nmol/g. `C[C@@]1(O)[C@H](O)[C@@H](COP2(=O)OCC[C@@H](c3cccc(Cl)c3)O2)O[C@H]1n1cnc2c(N)ncnc21` (some centres not stated): the results for the Activity in the data set with Hepatocyte and in the data set with Liver were 389 nmol/g and 2.9 nmol/g, respectively. `COc1cc(C2CCOP(=O)(OC[C@H]3O[C@@H](n4cnc5c(N)ncnc54)[C@](C)(O)[C@@H]3O)O2)ccn1` (some centres not stated): the Activity with Hepatocyte stood at 93 nmol/g. Take `C[C@@]1(O)[C@H](O)[C@@H](COP2(=O)OCC[C@@H](c3ccncc3)O2)O[C@H]1n1cnc2c(N)ncnc21` (single isomer, unassigned): the Activity in the data set on Hepatocyte came out at 47 nmol/g; in the data set with Liver, 3.6 nmol/g. The corresponding values for `C[C@@]1(O)[C@H](O)[C@@H](COP2(=O)OCCC(c3cccc(F)c3F)O2)O[C@H]1n1cnc2c(N)ncnc21` (some centres not stated) are 323 nmol/g and 8.2 nmol/g. In the case of `C[C@@]12OC(=O)O[C@@H]1[C@@H](COP1(=O)OCC[C@@H](c3ccncc3)O1)O[C@H]2n1cnc2c(N)ncnc21` (some centres not stated), the Activity turned out to be 185 nmol/g in the data set with Hepatocyte and 28.3 nmol/g with Liver. The solubility in data set [1] and in data set [3] was 450 µg/mL (≈ 892 µM) in each case. In addition, in data set [2], the bioavailability (in general, dose-corrected exposure relative to a reference, in per cent) came out at 39%. Also, the half-life (as a rule, the time needed for the level to fall by half in the phase considered) in data set [4] is 780 min. For the molecule `C[C@@]1(O)[C@H](O)[C@@H](COP2(=O)OCCC(c3cncc(Br)c3)O2)O[C@H]1n1cnc2c(N)ncnc21` (some centres not stated), in the data set with Hepatocyte, the Activity was 194 nmol/g. Still for that read-out and setting: for `C[C@@]1(O)[C@H](O)[C@@H](COP2(=O)OCCC(c3ccc(Cl)c(F)c3)O2)O[C@H]1n1cnc2c(N)ncnc21` (some centres not stated) the value was 328 nmol/g.

In the case of `C[C@@]1(O)[C@H](O)[C@@H](COP2(=O)OCCC(c3cc(Cl)cc(Cl)c3)O2)O[C@H]1n1cnc2c(N)ncnc21` (some centres not stated), the Activity in the data set with Hepatocyte was found to be 585 nmol/g; in the data set on Liver, 2.4 nmol/g. Take `C[C@@]1(O)[C@H](O)[C@@H](COP2(=O)OCCC(c3ccccc3Br)O2)O[C@H]1n1cnc2c(N)ncnc21` (some centres not stated): in the data set with Hepatocyte, the Activity is on record as 122 nmol/g. As to `C[C@@]12OC(=O)O[C@@H]1[C@@H](COP1(=O)OCCC(c3ccc(Cl)c(Cl)c3)O1)O[C@H]2n1cnc2c(N)ncnc21` (some centres not stated), the Activity in the data set on Hepatocyte was found to be 97 nmol/g; in the data set on Liver it was 11.8 nmol/g. Take `C[C@@]1(O)[C@H](O)[C@@H](CO)O[C@H]1n1cnc2c(N)ncnc21`: in the data set on Hepatocyte, the Activity stood at 209 nmol/g. Same read-out and setting: for `C[C@@]1(O)[C@H](O)[C@@H](COP2(=O)OCCC(c3cccc(C#N)c3)O2)O[C@H]1n1cnc2c(N)ncnc21` (some centres not stated) the value was 137 nmol/g; for `C[C@@]1(O)[C@H](O)[C@@H](COP2(=O)OCCC(c3cc(F)ccc3F)O2)O[C@H]1n1cnc2c(N)ncnc21` (some centres not stated), 139 nmol/g. Regarding `C[C@@]1(O)[C@H](O)[C@@H](COP2(=O)OCCC(c3cc(F)cc(F)c3)O2)O[C@H]1n1cnc2c(N)ncnc21` (some centres not stated), the Activity in the data set with Hepatocyte is given as 250 nmol/g; in the data set with Liver, 4.1 nmol/g. The corresponding values for `C[C@@]12OC(=O)O[C@@H]1[C@@H](COP1(=O)OCCC(c3cccc(F)c3)O1)O[C@H]2n1cnc2c(N)ncnc21` (some centres not stated) are 313 nmol/g and 22.9 nmol/g. Turning to `C[C@@]1(O)[C@H](O)[C@@H](COP2(=O)OCCC(c3cc(F)ccc3Br)O2)O[C@H]1n1cnc2c(N)ncnc21` (some centres not stated), the Activity in the data set on Hepatocyte was 72 nmol/g. As to `CCCCCOC(=O)Nc1ncnc2c1ncn2[C@@H]1O[C@H](COP2(=O)OCCC(c3cccc(Cl)c3)O2)[C@@H](O)[C@@]1(C)O` (some centres not stated), the Activity in the data set with Hepatocyte came to 73 nmol/g; in the data set on Liver, 1.6 nmol/g. Consider `C[C@@]12OC(=O)O[C@@H]1[C@@H](COP1(=O)OCCC(c3cc(Cl)cc(Cl)c3)O1)O[C@H]2n1cnc2c(N)ncnc21` (some centres not stated), for which the Activity with Hepatocyte was determined as 49 nmol/g; with Liver, 5 nmol/g. With `C[C@@]1(O)[C@H](O)[C@@H](COP2(=O)OCCC(c3cccnc3)O2)O[C@H]1n1cnc2c(N)ncnc21` (some centres not stated), the Activity in the data set on Hepatocyte was determined as 73 nmol/g. On to `C[C@@]1(O)[C@H](O)[C@@H](COP2(=O)OCCC(c3ccc(Cl)c(Cl)c3)O2)O[C@H]1n1cnc2c(N)ncnc21` (some centres not stated), for which the Activity in the data set with Hepatocyte was 396 nmol/g; in the data set on Liver, 2 nmol/g. The like results for `C[C@@]1(O)[C@H](O)[C@@H](COP2(=O)OCCC(c3cccc(F)c3)O2)O[C@H]1n1cnc2c(N)ncnc21` (some centres not stated) were, in that order, 328 nmol/g and 4.1 nmol/g. The like results for `C[C@@]12OC(=O)O[C@@H]1[C@@H](COP1(=O)OCC[C@@H](c3cccc(Cl)c3)O1)O[C@H]2n1cnc2c(N)ncnc21` (some centres not stated) were, in that order, 296 nmol/g and 29.2 nmol/g.

With `C[C@@]1(O)[C@H](O)[C@@H](COP2(=O)OCCC(c3ccc(C#N)cc3)O2)O[C@H]1n1cnc2c(N)ncnc21` (some centres not stated), the Activity in the data set on Hepatocyte turned out to be 41 nmol/g.

Turning to `C[C@@]1(O)[C@H](O)[C@@H](COP2(=O)OCCC(c3ccccn3)O2)O[C@H]1n1cnc2c(N)ncnc21` (some centres not stated), the Activity in the data set on Hepatocyte was found to be 93 nmol/g. As to `CC(C)[C@H](N)C(=O)O[C@@H]1[C@@H](COP2(=O)OCCC(c3cccc(Cl)c3)O2)O[C@@H](n2cnc3c(N)ncnc32)[C@]1(C)O` (some centres not stated), the Activity in the data set on Hepatocyte stood at 117 nmol/g; in the data set with Liver, 3.1 nmol/g. The like results for `C[C@@]12OC(=O)O[C@@H]1[C@@H](COP1(=O)OCCC(c3cc(F)cc(F)c3)O1)O[C@H]2n1cnc2c(N)ncnc21` (some centres not stated) were, in that order, 113 nmol/g and 11.2 nmol/g. For the molecule `Cc1cncc(C2CCOP(=O)(OC[C@H]3O[C@@H](n4cnc5c(N)ncnc54)[C@](C)(O)[C@@H]3O)O2)c1` (some centres not stated), the Activity with Hepatocyte is 73 nmol/g.
